Experimental data: ChEMBL document CHEMBL1938393, “Multiparameter exploration of piperazine derivatives as δ-opioid receptor agonists for CNS indications” (Bioorg Med Chem Lett, 2012)

Legend:
[1] = biological target: Delta-type opioid receptor (Homo sapiens, UniProt P41143); assay: Displacement of [I125]deltorphin from delta-opioid receptor overexpressed in human HEK293 cells; assay type: cell-based
MDR1 (P-gp), human = assay: Apparent permeability across apical to basolateral side in MDCK cells transfected with human MDR1 gene; assay type: ADME, cell-based, Canis lupus familiaris; conditions: dog
Outline: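 Transport assay on MDCK cell monolayers transfected with the human MDR1 gene; flux measured in the apical-to-basolateral direction.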

[2] = biological target: Voltage-gated inwardly rectifying potassium channel KCNH2 (Homo sapiens, UniProt Q12809); assay: Inhibition of human Erg
Voltage-gated inwardly rectifying potassium channel KCNH2, sequence (Q12809 whole entry): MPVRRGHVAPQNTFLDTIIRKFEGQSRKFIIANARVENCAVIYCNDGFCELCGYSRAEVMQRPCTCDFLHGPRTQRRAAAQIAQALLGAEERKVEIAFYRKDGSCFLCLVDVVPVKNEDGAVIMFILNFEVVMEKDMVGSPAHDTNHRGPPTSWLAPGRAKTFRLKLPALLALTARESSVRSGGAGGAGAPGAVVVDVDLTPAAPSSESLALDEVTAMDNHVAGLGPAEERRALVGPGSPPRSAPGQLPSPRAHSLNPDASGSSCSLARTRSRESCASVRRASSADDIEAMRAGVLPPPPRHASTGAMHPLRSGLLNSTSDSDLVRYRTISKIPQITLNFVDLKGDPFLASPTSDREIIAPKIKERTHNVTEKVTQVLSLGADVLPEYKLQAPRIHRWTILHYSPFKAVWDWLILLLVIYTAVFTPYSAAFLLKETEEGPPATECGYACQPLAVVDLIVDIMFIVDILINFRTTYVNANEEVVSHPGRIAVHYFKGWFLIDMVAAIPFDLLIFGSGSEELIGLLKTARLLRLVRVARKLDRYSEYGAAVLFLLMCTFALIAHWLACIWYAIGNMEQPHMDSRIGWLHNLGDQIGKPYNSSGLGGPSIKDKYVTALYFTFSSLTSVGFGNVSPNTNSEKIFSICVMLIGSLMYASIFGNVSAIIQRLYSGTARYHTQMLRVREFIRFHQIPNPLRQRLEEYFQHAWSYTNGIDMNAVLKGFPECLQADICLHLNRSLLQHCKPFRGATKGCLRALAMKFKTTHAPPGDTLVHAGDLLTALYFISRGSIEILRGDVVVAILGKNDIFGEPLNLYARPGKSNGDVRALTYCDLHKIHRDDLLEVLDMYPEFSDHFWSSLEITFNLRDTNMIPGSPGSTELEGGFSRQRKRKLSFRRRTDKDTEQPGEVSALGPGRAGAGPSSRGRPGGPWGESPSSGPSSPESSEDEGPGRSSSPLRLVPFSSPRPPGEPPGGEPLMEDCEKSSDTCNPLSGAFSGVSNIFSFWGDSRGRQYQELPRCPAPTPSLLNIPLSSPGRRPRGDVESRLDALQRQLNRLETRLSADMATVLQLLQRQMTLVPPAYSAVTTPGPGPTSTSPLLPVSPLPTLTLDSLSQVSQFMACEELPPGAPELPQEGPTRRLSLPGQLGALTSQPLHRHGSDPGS

HEK293 = assay: Selectivity ratio of IC50 for mu-opioid receptor overexpressed in human HEK293 cells to IC50 for delta-opioid receptor overexpressed in human HEK293 cells; assay type: cell-based
[3] = Intrinsic clearance in human liver microsomes; assay type: ADME, Microsome; conditions: read-out: CLH

Delta-type opioid receptor, sequence (P41143 whole entry): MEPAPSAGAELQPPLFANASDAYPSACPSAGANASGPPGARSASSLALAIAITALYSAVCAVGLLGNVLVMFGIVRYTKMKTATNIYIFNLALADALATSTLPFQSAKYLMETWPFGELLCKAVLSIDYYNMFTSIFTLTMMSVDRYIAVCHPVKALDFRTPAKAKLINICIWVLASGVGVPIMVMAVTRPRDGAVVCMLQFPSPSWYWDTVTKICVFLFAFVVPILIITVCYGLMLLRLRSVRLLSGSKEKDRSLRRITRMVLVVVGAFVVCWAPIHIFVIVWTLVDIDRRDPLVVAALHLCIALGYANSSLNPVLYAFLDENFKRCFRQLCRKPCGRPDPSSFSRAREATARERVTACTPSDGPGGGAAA

Row | SMILES | IC50 [1] | Papp A→B (MDR1 (P-gp), human) | IC50 [2] | Ratio IC50 (HEK293) | microsomal CLint [3]
1 | CCOC(=O)Nc1ccccc1[C@@H](c1ccc(C(=O)N(CC)CC)cc1)N1CCN(Cc2ccccn2)CC1 | 1.4 nM | 0.43 ×10⁻⁶ cm/s | 9900 nM | > 6000 | 650 µL/min/mg
2 | CCOC(=O)Nc1cccc([C@@H](c2ccc(C(=O)N(C)CC)cc2)N2CCN(Cc3c[nH]c(C)n3)CC2)c1 | 0.7 nM | < 0.1 ×10⁻⁶ cm/s | > 33000 nM | > 12000 | < 4 µL/min/mg
3 | CCN(CC)C(=O)c1ccc([C@H](c2cccc(NC(=O)OC)c2)N2CCN(Cc3cncs3)CC2)cc1 | 0.35 nM | 0.22 ×10⁻⁶ cm/s |  |  | 100 µL/min/mg
4 | CCOC(=O)Nc1ccc([C@@H](c2ccc(C(=O)N(CC)CC)cc2)N2CCN(Cc3cscn3)CC2)cc1 | 1.3 nM | 0.13 ×10⁻⁶ cm/s | 7300 nM | 2700 | 21 µL/min/mg
5 | CCN(C)C(=O)c1ccc([C@H](c2ccccn2)N2CCN(Cc3ccccn3)CC2)cc1 | 5.2 nM | 0.25 ×10⁻⁶ cm/s | > 33000 nM | > 1900 | 20 µL/min/mg
6 | CCN(C)C(=O)c1ccc([C@H](c2cccc(NC(=O)OC)c2)N2CCN(Cc3cscn3)CC2)cc1 | 0.094 nM | 0.12 ×10⁻⁶ cm/s | 17000 nM | 15000 | 38 µL/min/mg
7 | CCOC(=O)Nc1cccc([C@@H](c2ccc(C(=O)N3CCC3)cc2)N2CCN(Cc3cccnc3)CC2)c1 | 4.1 nM | 0.18 ×10⁻⁶ cm/s | 11000 nM | > 2200 | 53 µL/min/mg
8 | CCOC(=O)Nc1cccc([C@@H](c2ccc(C(=O)N(CC)CC)cc2)N2CCN(Cc3cscn3)CC2)c1 | 0.071 nM | < 0.1 ×10⁻⁶ cm/s | 5400 nM | 6200 | 210 µL/min/mg
9 | CCN(C)C(=O)c1ccc([C@H](c2cccc(NC(=O)C3CC3)c2)N2CCN(CCCOC)CC2)cc1 | 23 nM |  | 13000 nM | 33 | < 4 µL/min/mg
10 | CCN(C)C(=O)c1ccc([C@H](c2cccc(NC(=O)C3CC3)c2)N2CCN(Cc3nc(C)cs3)CC2)cc1 | > 100 nM |  | 18000 nM | < 100 | 160 µL/min/mg
11 | CCN(C)C(=O)c1ccc([C@H](c2cccc(NC(=O)C3CCC3)c2)N2CCN(Cc3cccnc3)CC2)cc1 | 6.6 nM | < 0.1 ×10⁻⁶ cm/s | 28000 nM | > 1500 | 85 µL/min/mg
12 | O=C(Nc1cccc([C@@H](c2ccc(C(=O)N3CCC3)cc2)N2CCN(Cc3ccc(F)cc3)CC2)c1)C1CC1 | 0.9 nM | < 0.1 ×10⁻⁶ cm/s | 3600 nM | 480 | 49 µL/min/mg
13 | CN(CCO)C(=O)c1ccc([C@H](c2cccc(NC(=O)C3CC3)c2)N2CCN(Cc3ccc(F)cc3)CC2)cc1 | 0.27 nM | < 0.1 ×10⁻⁶ cm/s | 15000 nM | 11000 | 36 µL/min/mg
14 | CCN(CC)C(=O)c1ccc([C@H](c2cccc(NC(=O)OC)c2)N2CCN(Cc3cccnc3)CC2)cc1 |  | 0.3 ×10⁻⁶ cm/s |  |  | 110 µL/min/mg
15 | CCN(CC)C(=O)c1ccc([C@H](c2cccc(NC(=O)C3CC3)c2)N2CCN(Cc3ccccn3)CC2)cc1 | 0.068 nM |  | 20000 nM | > 120000 | 260 µL/min/mg
16 | CCN(CC)C(=O)c1ccc([C@H](c2cccc(NC(=O)C3CC3)c2)N2CCN(CCOC)CC2)cc1 | 1.1 nM | < 0.1 ×10⁻⁶ cm/s | > 30000 nM | > 9400 | 26 µL/min/mg
17 | CCN(C)C(=O)c1ccc([C@H](c2cccnc2)N2CCN(Cc3cscn3)CC2)cc1 | 4.7 nM | < 0.1 ×10⁻⁶ cm/s |  |  | 40 µL/min/mg
18 | CCN(CC)C(=O)c1ccc([C@H](c2cccc(NC(=O)C3CC3)c2)N2CCN(Cc3ccc(F)cc3)CC2)cc1 | 0.29 nM | < 0.1 ×10⁻⁶ cm/s | 11000 nM | 5200 | 150 µL/min/mg
19 | CCOC(=O)Nc1ccccc1[C@@H](c1ccc(C(=O)N(CC)CC)cc1)N1CCN(Cc2cscn2)CC1 |  | < 0.1 ×10⁻⁶ cm/s |  |  | 430 µL/min/mg
20 | CCN(C)C(=O)c1ccc([C@H](c2cccnc2)N2CCN(Cc3ccccn3)CC2)cc1 | 2 nM | 0.12 ×10⁻⁶ cm/s | 13000 nM | > 5100 | 33 µL/min/mg
21 | CCOC(=O)Nc1cccc([C@@H](c2ccc(C(=O)N(C)CC)cc2)N2CCN(Cc3nc[nH]c3C)CC2)c1 | 0.26 nM | < 0.1 ×10⁻⁶ cm/s | > 33000 nM | 14000 | 17 µL/min/mg
